pEC50: −log10 of the molar value.
Biological target: T1, Glucose-dependent insulinotropic receptor (Homo sapiens, UniProt Q8TDV5)
T1 sequence (Q8TDV5 whole entry): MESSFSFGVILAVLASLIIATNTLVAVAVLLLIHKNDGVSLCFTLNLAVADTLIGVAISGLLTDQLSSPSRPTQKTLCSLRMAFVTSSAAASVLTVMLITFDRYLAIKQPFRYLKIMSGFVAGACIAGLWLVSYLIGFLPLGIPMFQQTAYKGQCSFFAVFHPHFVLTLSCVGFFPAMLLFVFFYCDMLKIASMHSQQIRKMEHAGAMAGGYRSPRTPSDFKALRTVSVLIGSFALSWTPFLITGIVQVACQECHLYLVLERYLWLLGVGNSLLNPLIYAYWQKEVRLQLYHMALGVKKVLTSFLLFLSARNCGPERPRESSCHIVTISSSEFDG
Assay: Agonist activity at recombinant human GPR119 expressed in HEK293 cells after 24 hrs by steady-glo luciferase assay
Assay type: cell-based
How it was run: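 HEK-293 cells stably carrying GPR119 plus a CRE-luciferase reporter, seeded at 10,000 cells/well and cultured 24 h before compound addition at 0.1 nM to 1mM. DMSO served as negative control and AR231453 as reference agonist. Luciferase signal was read after a further 24 h as a surrogate for cAMP elevation.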

pEC50 | SMILES
8.06 | CC(C)(C)OC(=O)N1CCN(C(=O)c2cn(-c3ccc(C(F)(F)F)cc3Cl)nn2)CC1
8.09 | CC(C)(C)OC(=O)N1CCC(OC(=O)c2cn(-c3nc4ccccc4s3)nn2)CC1
8.51 | CC(C)(C)OC(=O)N1CCN(C(=O)c2cn(-c3ccc(S(C)(=O)=O)cc3)nn2)CC1
8.44 | CC(C)(C)OC(=O)N1CCC(OC(=O)c2cn(-c3ccc(C#N)cc3F)nn2)CC1
7.91 | CC(C)(C)OC(=O)N1CCN(C(=O)c2cn(-c3ccc(S(C)(=O)=O)cc3F)nn2)CC1
7.98 | CC(C)(C)OC(=O)N1CCC(OC(=O)c2cn(-c3ccc(C(F)(F)F)cc3)nn2)CC1
7.85 | CC(C)(C)OC(=O)N1CCC(OC(=O)c2cn(-c3ccc(S(C)(=O)=O)cc3F)nn2)CC1
7.87 | CC(C)(C)OC(=O)N1CCN(C(=O)c2cn(-c3ccc(C(F)(F)F)cc3)nn2)CC1
7.91 | CC(C)(C)OC(=O)N1CCC(OC(=O)c2cn(-c3ccc(Cl)c(C(F)(F)F)c3)nn2)CC1
8.38 | CC(C)(C)OC(=O)N1CCN(C(=O)c2cn(-c3ccc(C#N)cc3F)nn2)CC1
7.91 | CC(C)(C)OC(=O)N1CCN(C(=O)c2cn(-c3ccc(Cl)c(C(F)(F)F)c3)nn2)CC1
8.15 | CC(C)(C)OC(=O)N1CCN(C(=O)c2cn(-c3nc4ccccc4s3)nn2)CC1
7.95 | CC(C)(C)OC(=O)N1CCC(OC(=O)c2cn(-c3ccc(C(F)(F)F)cc3Cl)nn2)CC1
8.44 | CC(C)(C)OC(=O)N1CCC(OC(=O)c2cn(-c3ccc(S(C)(=O)=O)cc3)nn2)CC1
8.32 | CC(C)c1noc(C2CCN(c3ncnc(Nc4ccc(S(C)(=O)=O)cc4F)c3[N+](=O)[O-])CC2)n1

From ChEMBL document CHEMBL4406874, “One-pot synthesis of novel tert-butyl-4-substituted phenyl-1H-1,2,3-triazolo piperazine/piperidine carboxylates, potential GPR119 agonists” (Bioorg Med Chem Lett, 2019)
